A short description of data set [1]: Oral bioavailability in ICR mouse at 10 mg/kg by LC-MS/MS analysis. Format: ADME, organism-based. Conditions: in vivo.
A further data set has as its system TSGH. The experiment in a line: Cytotoxicity against human TSGH cells by MTT assay. In kind it is functional, cell-based. In general terms: Formazan colour is commonly taken as a measure of viable cells.
Data set [2] is described as follows: Volume of distribution at steady state in ICR mouse at 2 mg/kg, iv by LC-MS/MS analysis. In kind it is ADME, organism-based. Also noted: dose 2 mg/kg, route intravenous. Conditions: in vivo, read-out: Vdss.
A further data set concerns the target Histone deacetylase 1 (Homo sapiens, UniProt Q13547). The experiment in a line: Inhibition of HDAC1 (unknown origin) using RHKK(Ac) (379 to 382) p53 peptide as substrate by fluorescence assay.
The test system of data set [3] is HCT-116. The experiment in a line: Antitumor activity against human HCT116 cells xenografted in nude athymic mouse assessed as tumor growth inhibition at 100 mg/kg/day, po after 2 to 16 days relative to control. Format: functional. Conditions: read-out: TGI. (In xenograft studies the graft and the host belong to different species.)
Another data set deals with MCF7. In words: Cytotoxicity against human MCF7 cells by MTT assay. Format: functional, cell-based.
Data set [4] can be described thus: Cytotoxicity against human HONE1 cells by MTT assay. Format: functional, cell-based.
Data set [5] is described as follows: Cytotoxicity against human HSC3 cells by MTT assay. In kind it is functional, cell-based. The note with it: HSC-3.
In data set [6] the target is Histone deacetylase (Homo sapiens) (UniProt Q13547+O15379+Q9UBN7+Q92769+Q9UQL6+Q8WUI4+Q9BY41+Q96DB2+P56524+Q9UKV0+Q969S8). Conditions: HCT-116, 1 uM.
For data set [7], the target named is T1, Protein deacetylase HDAC6 (Homo sapiens, UniProt Q9UBN7).
T1 sequence (Q9UBN7 whole entry): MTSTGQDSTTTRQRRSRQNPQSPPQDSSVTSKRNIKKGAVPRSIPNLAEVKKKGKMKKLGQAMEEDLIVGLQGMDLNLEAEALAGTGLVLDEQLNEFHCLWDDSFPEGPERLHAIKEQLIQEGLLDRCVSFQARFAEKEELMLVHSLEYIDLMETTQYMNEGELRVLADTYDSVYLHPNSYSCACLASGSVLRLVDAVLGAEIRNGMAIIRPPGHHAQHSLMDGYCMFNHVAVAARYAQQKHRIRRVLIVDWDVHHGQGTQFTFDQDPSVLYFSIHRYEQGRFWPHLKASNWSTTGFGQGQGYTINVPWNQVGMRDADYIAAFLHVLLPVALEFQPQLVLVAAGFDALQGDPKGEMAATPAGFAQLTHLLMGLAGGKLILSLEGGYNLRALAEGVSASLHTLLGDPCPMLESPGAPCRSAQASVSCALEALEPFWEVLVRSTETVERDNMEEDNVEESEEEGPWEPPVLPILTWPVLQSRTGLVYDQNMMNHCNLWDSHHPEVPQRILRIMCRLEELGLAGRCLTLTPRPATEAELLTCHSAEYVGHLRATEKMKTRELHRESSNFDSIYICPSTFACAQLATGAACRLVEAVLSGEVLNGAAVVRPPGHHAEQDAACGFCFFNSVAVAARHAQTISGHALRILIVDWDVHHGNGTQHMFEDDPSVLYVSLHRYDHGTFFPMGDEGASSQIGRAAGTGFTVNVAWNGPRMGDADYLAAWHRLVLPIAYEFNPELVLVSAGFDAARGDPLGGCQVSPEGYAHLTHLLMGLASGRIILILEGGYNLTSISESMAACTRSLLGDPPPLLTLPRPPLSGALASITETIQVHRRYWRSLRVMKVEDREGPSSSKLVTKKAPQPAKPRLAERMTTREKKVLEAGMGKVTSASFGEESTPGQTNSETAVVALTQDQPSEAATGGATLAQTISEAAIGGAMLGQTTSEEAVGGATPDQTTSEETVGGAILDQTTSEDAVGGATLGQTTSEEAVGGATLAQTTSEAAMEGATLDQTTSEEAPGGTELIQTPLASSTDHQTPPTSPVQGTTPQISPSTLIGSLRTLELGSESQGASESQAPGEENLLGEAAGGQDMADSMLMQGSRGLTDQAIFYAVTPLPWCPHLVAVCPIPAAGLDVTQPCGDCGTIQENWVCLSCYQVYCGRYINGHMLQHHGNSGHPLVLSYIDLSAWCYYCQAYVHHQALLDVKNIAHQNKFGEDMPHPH
The experiment in a line: Inhibition of HDAC6 (unknown origin) using RHKK(Ac) (379 to 382) p53 peptide as substrate by fluorescence assay.

Data set [8] can be described thus: Cytotoxicity against human MKN45 cells by MTT assay. Conditions: MKN-45. Format: functional, cell-based.
Data set [9] is described as follows: AUC (0 to infinity) in ICR mouse at 2 mg/kg, iv by LC-MS/MS analysis. In kind it is ADME, organism-based. Details: time infinity, dose 2 mg/kg, route intravenous. Conditions: plasma.
A short description of data set [10]: Clearance in ICR mouse at 2 mg/kg, iv by LC-MS/MS analysis. In kind it is ADME, organism-based. The note with it: in vivo. Also noted: dose 2 mg/kg, route intravenous.
Data set [11] has as its system HCT-116. In words: Anticancer activity against human HCT116 cells assessed as disruption of 3-dimensional spheroid structure after 72 hrs by phase-contrast light microscopic analysis. In kind it is functional, cell-based. The method in brief: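 HCT116 cells (4 × 10^3/well) grown 5 days in semisolid GFR-Matrigel/10% FBS-DMEM (1:1) to form 3D spheres, then exposed to compound for 72 h; sphere structure examined by phase-contrast light microscopy.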

A further data set has as its system Mus musculus. In words: Toxicity in ICR mouse assessed as change in body weight at 400 to 1000 mg/kg, po treated for 7 days measured for 1 week. In kind it is organism-based. Conditions: in vivo, 168 h. Also noted: dose 400-1000 mg/kg, route oral. In outline: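 ICR mice fasted overnight, then given vehicle (0.2 mL/20 g) or compound orally at 400, 600 or 1000 mg/kg (n = 10/group) daily for 7 days, then monitored 1 week; weighed daily for 1 week, then twice weekly; 2/10 deaths defines toxic dose.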

Data set [12] is described as follows: AUC (0 to infinity) in ICR mouse at 10 mg/kg, po by LC-MS/MS analysis. In kind it is ADME, organism-based. Also noted: time infinity, dose 10 mg/kg, route oral. Conditions: plasma.
A short description of data set [13]: Half life in ICR mouse at 10 mg/kg, po by LC-MS/MS analysis. In kind it is ADME, organism-based. Also noted: dose 10 mg/kg, route oral. Conditions: in vivo.
The target of another data set is Histone deacetylase. In words: Inhibition of HDAC in human HeLa cell nuclear extract using Boc-Lys(Ac)-AMC as substrate after 30 mins by fluorimetric analysis. In kind it is protein assay.
Data set [14] relates to HCT-116. The experiment in a line: Induction of apoptosis in human HCT116 cells assessed as caspase-3 activation at 3 uM after 24 hrs by Western blotting analysis in presence of Z-VAD-FMK. Format: functional, cell-based. The method in brief:
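HCT116 cells treated 24 h with 3 μM compound with or without 20 μM z-VAD-fmk pan-caspase inhibitor; caspase 3 and PARP assessed by Western blot.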

Activity calls are given as the source filed them. The calls are words filed in the database; no cut-off is given here.

Chain of Histone deacetylase 1 (Q13547 whole entry): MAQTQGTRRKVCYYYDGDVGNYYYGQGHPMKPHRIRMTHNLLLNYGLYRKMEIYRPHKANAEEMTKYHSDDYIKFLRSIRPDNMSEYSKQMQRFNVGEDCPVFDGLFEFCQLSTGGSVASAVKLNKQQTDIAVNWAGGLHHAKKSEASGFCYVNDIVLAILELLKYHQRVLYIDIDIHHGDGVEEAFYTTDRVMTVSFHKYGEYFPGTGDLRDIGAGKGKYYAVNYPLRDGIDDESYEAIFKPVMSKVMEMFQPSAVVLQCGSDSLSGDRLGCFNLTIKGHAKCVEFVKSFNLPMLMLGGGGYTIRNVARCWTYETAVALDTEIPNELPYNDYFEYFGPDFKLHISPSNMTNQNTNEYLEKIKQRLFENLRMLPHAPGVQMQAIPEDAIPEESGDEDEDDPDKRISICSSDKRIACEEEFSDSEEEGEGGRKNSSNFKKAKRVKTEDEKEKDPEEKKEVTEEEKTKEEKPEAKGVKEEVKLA

Regarding `O=C(/C=C/c1cccc(S(=O)(=O)n2ccc3cccnc32)c1)NO`, the bioavailability (commonly the share of a dose that reaches the circulation, judged against a reference dose that is usually intravenous) in [1] worked out at 33%. The IC50 (as a rule, the concentration at which inhibition is half-maximal) in the data set with TSGH came out at 2.1 µM; against Histone deacetylase 1, 0.31 µM; with MCF7, 1.33 µM; in data set [4], 1.2 µM; in [5] it was 0.66 µM; in data set [7], 0.0052 µM. Moreover, the IC50 in data set [8] turned out to be 2.51 µM; against Histone deacetylase, 0.1 µM. In data set [2], the Vd was 9.8 L/kg. In addition, in the data set with HCT-116 [3], the inhibition in vivo at 100 mg/kg/day amounted to 66.9%. In addition, in data set [6], the inhibition result is “inactive”. For the same compound, the AUC(0-inf) (usually total exposure, with the tail of the curve extrapolated) was 289 ng·h/mL in [9] and 466 ng·h/mL in data set [12]. Further, the clearance (as a rule, a measure of how efficiently the substance is removed, as volume per time) in data set [10] was 127 mL/min/kg. In addition, the values for the Activity entry with HCT-116 [11] and in the data set with Mus musculus were “Dose-dependent effect” and “Non-toxic”, respectively. Besides, in [13], the half-life (in general, the time in which the quantity being followed falls by half) is 2.4 h. In addition, the outcome in the data set on HCT-116 [14] was inactive.

The values above are taken from ChEMBL document CHEMBL3259569 (J Med Chem, 2014).
